According to ChEMBL document CHEMBL1123827, “Alpha 2-adrenergic agonists/antagonists: the synthesis and structure-activity relationships of a series of indolin-2-yl and tetrahydroquinolin-2-yl imidazolines” (J Med Chem, 1987):

Key:
[1] = molecular target: T1, Adrenergic receptor alpha-2 (Rattus norvegicus, UniProt P22086+P19328+P22909); assay: The compound was evaluated for the alpha-2 adrenergic receptor activity in rat vas deferens.
T1 sequence (P22086 whole entry): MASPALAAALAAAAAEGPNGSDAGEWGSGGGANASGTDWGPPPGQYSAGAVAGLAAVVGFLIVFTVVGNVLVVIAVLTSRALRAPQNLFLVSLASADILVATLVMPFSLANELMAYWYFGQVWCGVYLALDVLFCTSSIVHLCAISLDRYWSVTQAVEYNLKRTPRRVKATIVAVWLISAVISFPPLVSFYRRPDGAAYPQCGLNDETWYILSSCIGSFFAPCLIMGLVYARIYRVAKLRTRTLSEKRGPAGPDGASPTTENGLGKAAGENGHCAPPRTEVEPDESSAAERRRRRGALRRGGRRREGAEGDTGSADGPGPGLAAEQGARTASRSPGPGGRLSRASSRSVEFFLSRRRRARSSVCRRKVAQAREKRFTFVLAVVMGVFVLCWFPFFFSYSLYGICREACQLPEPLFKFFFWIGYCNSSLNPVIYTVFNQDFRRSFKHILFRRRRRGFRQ
T1 sequence (P19328 whole entry): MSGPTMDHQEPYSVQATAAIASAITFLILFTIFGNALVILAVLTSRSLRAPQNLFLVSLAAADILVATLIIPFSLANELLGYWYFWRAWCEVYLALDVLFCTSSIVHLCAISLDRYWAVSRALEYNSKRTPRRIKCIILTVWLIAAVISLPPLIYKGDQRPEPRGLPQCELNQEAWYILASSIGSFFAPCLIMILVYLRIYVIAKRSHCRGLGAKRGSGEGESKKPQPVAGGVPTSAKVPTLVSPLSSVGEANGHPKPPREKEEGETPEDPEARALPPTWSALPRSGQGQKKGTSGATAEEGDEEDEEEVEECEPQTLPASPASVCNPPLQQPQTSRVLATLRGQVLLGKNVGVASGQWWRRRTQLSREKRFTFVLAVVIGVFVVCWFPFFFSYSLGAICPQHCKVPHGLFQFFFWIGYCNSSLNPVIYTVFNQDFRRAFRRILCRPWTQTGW
T1 sequence (P22909 whole entry): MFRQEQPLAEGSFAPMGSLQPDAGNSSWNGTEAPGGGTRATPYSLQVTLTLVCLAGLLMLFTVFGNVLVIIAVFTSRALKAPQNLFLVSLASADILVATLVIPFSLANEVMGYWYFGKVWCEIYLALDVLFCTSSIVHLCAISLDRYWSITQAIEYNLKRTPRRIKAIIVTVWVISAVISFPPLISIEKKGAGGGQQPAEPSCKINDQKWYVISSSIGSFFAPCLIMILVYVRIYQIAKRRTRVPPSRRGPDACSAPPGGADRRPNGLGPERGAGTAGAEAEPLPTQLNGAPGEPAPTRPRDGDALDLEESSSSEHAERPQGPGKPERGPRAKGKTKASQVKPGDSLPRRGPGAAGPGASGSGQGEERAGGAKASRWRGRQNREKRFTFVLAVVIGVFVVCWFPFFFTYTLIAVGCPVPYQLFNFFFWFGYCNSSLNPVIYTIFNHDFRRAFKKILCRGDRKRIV
Outline: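 Isolated vasa deferentia from Sprague-Dawley rats (180–250 g) mounted between platinum ring electrodes at 1 g resting tension in oxygenated Krebs at 37 °C. Single-pulse electrical stimulation (1 ms, 0.15 Hz, lowest voltage giving maximal contraction); inhibition of twitch contractions gives IC50 for agonists. Mean of at least three experiments, separate animals.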

[2] = molecular target: T1, Adrenergic receptor alpha-2; assay: Binding affinity against alpha-2 adrenergic receptor was determined by the displacement of [3H]clonidine from rat brain cortical membranes; type: cell membranes, Membrane

IC50 [1]: 179 nM | Ki [2]: 13.2 nM
SMILES: CSC[C@@]1(C2=NCCN2)Cc2ccccc2N1C
